Source: ChEMBL document CHEMBL4428050, “Design, Synthesis, and Biological Evaluation of Substituted Pyrimidines as Potential Phosphatidylinositol 3-Kinase (PI3K) Inhibitors” (J Med Chem, 2016)
Activity calls are given as the source filed them. The calls are words filed in the database; no cut-off is given here.

How the values were obtained:
[1] = Inhibition of PI3K p110alpha/p85 (unknown origin) using PIP2/ATP as substrate after 1 hr by kinase glo luminescent assay; set-up: species or system Homo sapiens
In short: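 PI3K p110α activity read by Kinase-Glo Plus luminescence. IC50 is the mean of triplicate measurements.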

BGC-823 = assay: Antiproliferative activity against human BGC823 cells after 72 hrs by CCK8 assay; type: functional, cell-based; conditions: Homo sapiens, BGC-823, 72 h
HT-1080 = assay: Antiproliferative activity against human HT1080 cells after 72 hrs by CCK8 assay; type: functional, cell-based; conditions: HT-1080, 72 h
HeLa = assay: Antiproliferative activity against human HeLa cells after 72 hrs by CCK8 assay; type: functional, cell-based; conditions: Homo sapiens, HeLa, 72 h
Bel-7402 = assay: Antiproliferative activity against human Bel7402 cells after 72 hrs by CCK8 assay; type: functional, cell-based; conditions: Bel-7402, 72 h
U-937 = assay: Antiproliferative activity against human U937 cells after 72 hrs by CCK8 assay; type: functional, cell-based; conditions: Homo sapiens, U-937, 72 h
MDA-MB-231 [2] = assay: Antitumor activity against human MDA-MB-231 cells xenografted in nude mouse assessed as tumor size at 30 mg/kg, ig administered every 2 days for 19 days measured post last dose (reference value: 1065 +/- 142 mm'3); type: functional
In short: (§1)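 Nude mice carried MDA-MB-231 xenograft tumours and received vehicle or 30 mg/kg intragastrically every two days for 19 days. Estimated tumour volume and body weight were followed over time. Tumours were dissected from 5 mice per group and weighed. Data are mean±SD, n=5, Student t test.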

[3] = Inhibition of PI3K p110delta/p85 (unknown origin) using PIP2/ATP as substrate after 1 hr by kinase glo luminescent assay; set-up: species or system Homo sapiens
DU-145 = assay: Antiproliferative activity against human DU145 cells after 72 hrs by CCK8 assay; type: functional, cell-based
SGC-7901 = assay: Antiproliferative activity against human SGC7901 cells after 72 hrs by CCK8 assay; type: functional, cell-based; conditions: SGC-7901, 72 h
Huh-7 = assay: Antiproliferative activity against human HuH7 cells after 72 hrs by CCK8 assay; type: functional, cell-based; conditions: Huh-7, 72 h
MCF7 = assay: Antiproliferative activity against human MCF7 cells after 72 hrs by CCK8 assay; type: functional, cell-based; conditions: Homo sapiens, MCF7, 72 h
A549 = assay: Antiproliferative activity against human A549 cells after 72 hrs by CCK8 assay; type: functional, cell-based; conditions: Homo sapiens, A549, 72 h
[4] = target: PI3-kinase subunit gamma/Phosphoinositide 3-kinase regulatory subunit 5 (Homo sapiens, UniProt P48736); assay: Inhibition of PI3K p110gamma/p101 (unknown origin) using PIP2/ATP as substrate after 1 hr by kinase glo luminescent assay; type: protein-complex assay
Chain of PI3-kinase subunit gamma/Phosphoinositide 3-kinase regulatory subunit 5 (P48736 whole entry): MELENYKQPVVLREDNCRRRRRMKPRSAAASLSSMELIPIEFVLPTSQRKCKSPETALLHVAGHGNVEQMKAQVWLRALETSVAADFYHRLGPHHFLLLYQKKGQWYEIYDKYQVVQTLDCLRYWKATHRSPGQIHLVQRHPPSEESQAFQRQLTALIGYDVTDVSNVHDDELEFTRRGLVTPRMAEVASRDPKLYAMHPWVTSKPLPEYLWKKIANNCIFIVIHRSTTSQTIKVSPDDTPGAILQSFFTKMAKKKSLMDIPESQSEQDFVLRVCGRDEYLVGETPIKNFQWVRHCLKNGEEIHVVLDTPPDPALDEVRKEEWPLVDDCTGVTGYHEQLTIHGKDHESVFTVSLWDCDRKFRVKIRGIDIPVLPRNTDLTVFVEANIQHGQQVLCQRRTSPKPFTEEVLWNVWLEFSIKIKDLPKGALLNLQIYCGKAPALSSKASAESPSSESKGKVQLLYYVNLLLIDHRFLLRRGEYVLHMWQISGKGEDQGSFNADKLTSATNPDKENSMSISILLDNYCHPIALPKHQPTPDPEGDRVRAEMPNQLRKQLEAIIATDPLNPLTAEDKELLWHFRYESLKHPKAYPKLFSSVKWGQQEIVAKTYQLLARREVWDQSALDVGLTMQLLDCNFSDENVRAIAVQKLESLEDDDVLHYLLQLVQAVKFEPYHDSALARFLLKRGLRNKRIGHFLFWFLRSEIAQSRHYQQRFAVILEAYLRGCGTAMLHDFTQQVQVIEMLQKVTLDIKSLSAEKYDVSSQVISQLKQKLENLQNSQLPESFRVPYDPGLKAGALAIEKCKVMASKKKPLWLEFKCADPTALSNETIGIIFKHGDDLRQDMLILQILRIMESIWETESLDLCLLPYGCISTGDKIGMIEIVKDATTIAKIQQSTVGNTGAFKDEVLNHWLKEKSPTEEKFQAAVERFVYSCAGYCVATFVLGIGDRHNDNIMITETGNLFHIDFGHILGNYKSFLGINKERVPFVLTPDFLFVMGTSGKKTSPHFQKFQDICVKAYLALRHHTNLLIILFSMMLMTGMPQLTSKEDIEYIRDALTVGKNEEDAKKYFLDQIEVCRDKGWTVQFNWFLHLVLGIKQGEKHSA
Chain of PI3-kinase subunit gamma/Phosphoinositide 3-kinase regulatory subunit 5 (Q8WYR1 whole entry, further chain): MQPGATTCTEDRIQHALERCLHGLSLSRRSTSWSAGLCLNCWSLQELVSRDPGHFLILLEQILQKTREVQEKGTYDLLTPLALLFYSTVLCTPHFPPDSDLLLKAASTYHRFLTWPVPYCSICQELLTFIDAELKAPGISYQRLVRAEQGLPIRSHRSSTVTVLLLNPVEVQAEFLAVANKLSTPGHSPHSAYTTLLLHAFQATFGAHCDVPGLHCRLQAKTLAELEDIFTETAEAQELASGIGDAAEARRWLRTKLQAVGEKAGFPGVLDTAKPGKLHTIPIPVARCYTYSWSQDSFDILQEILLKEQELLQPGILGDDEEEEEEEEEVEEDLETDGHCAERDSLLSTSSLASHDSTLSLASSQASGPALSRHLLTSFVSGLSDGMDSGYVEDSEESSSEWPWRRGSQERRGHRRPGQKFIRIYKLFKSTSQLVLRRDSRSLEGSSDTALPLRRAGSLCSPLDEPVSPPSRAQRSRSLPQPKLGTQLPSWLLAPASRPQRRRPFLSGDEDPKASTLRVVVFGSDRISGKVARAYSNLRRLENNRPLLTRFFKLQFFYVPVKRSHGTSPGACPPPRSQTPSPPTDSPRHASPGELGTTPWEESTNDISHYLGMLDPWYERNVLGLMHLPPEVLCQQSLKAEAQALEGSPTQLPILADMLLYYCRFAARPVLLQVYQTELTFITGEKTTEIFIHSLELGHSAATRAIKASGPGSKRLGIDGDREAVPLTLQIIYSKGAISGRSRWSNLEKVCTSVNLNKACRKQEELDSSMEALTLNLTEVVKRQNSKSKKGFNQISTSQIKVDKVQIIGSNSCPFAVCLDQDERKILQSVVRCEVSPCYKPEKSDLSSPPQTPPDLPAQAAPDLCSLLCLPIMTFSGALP

NCI-N87 = assay: Antiproliferative activity against human NCI-N87 cells after 72 hrs by CCK8 assay; type: functional, cell-based; conditions: Homo sapiens, NCI-N87, 72 h
A-431 = assay: Antiproliferative activity against human A431 cells after 72 hrs by CCK8 assay; type: functional, cell-based; conditions: Homo sapiens, A-431, 72 h
MOLT-4 = assay: Antiproliferative activity against human MOLT4 cells after 72 hrs by CCK8 assay; type: functional, cell-based; conditions: Homo sapiens, MOLT-4, 72 h
MDA-MB-231 [5] = assay: Antitumor activity against human MDA-MB-231 cells xenografted in nude mouse assessed as tumor weight at 30 mg/kg, ig administered every 2 days for 19 days measured post last dose (reference value: 0.74 +/- 0.10 g); type: functional; in short: as §1
[6] = Toxicity in nude mouse xenografted with human MDA-MB-231 cells assessed as decrease in body weight at 30 mg/kg, ig administered every 2 days for 19 days measured during compound dosing; type: organism-based; conditions: in vivo, po; in short: as §1
[7] = Inhibition of PI3K p110beta/p85 (unknown origin) using PIP2/ATP as substrate after 1 hr by kinase glo luminescent assay; set-up: species or system Homo sapiens
K562 = assay: Antiproliferative activity against human K562 cells after 72 hrs by CCK8 assay; type: functional, cell-based; conditions: Homo sapiens, K562, 72 h
PANC-1 = assay: Antiproliferative activity against human PANC1 cells after 72 hrs by CCK8 assay; type: functional, cell-based; conditions: Homo sapiens, PANC-1, 72 h
MDA-MB-231 [8] = assay: Antiproliferative activity against human MDA-MB-231 cells by WST8 assay; type: functional, cell-based
HL-60 = assay: Antiproliferative activity against human HL60 cells after 72 hrs by CCK8 assay; type: functional, cell-based; conditions: HL-60, 72 h
Homo sapiens [9] = species: Homo sapiens; assay: Inhibition of PI3K in human U937 cells assessed as suppression of AKT phosphorylation at S473 after 24 hrs by Western blot analysis; type: cell-based
Homo sapiens [10] = species: Homo sapiens; assay: Selectivity ratio of IC50 for PI3K p110beta/p85 (unknown origin) to IC50 for PI3K p110alpha/p85 (unknown origin)
SK-BR-3 = assay: Antiproliferative activity against human SK-BR-3 cells after 72 hrs by CCK8 assay; type: functional, cell-based; conditions: SK-BR-3, 72 h
PC-3 = assay: Antiproliferative activity against human PC3 cells after 72 hrs by CCK8 assay; type: functional, cell-based; conditions: PC-3, 72 h

Row | IC50 [1] [nM] | IC50 (BGC-823) [nM] | IC50 (HT-1080) [nM] | IC50 (HeLa) [nM] | IC50 (Bel-7402) [nM] | IC50 (U-937) [nM] | IC50 [3] [nM] | IC50 (SGC-7901) [nM] | IC50 (Huh-7) [nM] | IC50 (MCF7) [nM] | IC50 (A549) [nM] | IC50 [4] [nM] | IC50 (A-431) [nM] | IC50 (MOLT-4) [nM] | IC50 [7] [nM] | IC50 (K562) [nM] | IC50 (PANC-1) [nM] | Compound | IC50 (NCI-N87) [nM] | inhibition (Homo sapiens [9]) | other results
1 | 31 | 3090 | 4730 | 2660 | 3370 | 770 | 61 | 3140 | 4260 | 2420 | 3390 | 158 | 3680 | 1000 | 175 | 4260 | 3260 | Nc1cc(C(F)(F)F)c(-c2cc(N3CCOCC3)nc(N3C[C@@H]4OCCO[C@H]4C3)n2)cn1 (racemic) | 1360 | – | Activity (MDA-MB-231 [2]): 402 mm3; IC50 (DU-145; du-145): 1930 nM; Activity (MDA-MB-231 [5]): 0.32 g; Activity [6]: Non-Toxic
2 | 18 | – | – | > 100000 | – | 4740 | 13 | – | – | 12800 | 9130 | 80 | 10500 | 1960 | 2010 | – | 3470 | CS(=O)(=O)N1CCN(C(=O)c2ccc(Nc3nc(-c4cnc(N)cc4C(F)(F)F)cc(N4CCOCC4)n3)cc2)CC1 | 4220 | Active | IC50 (MDA-MB-231 [8]): 4340 nM; IC50 (HL-60): 2490 nM; Ratio IC50 (Homo sapiens [10]): 112; IC50 (SK-BR-3): 4790 nM; IC50 (PC-3): 19500 nM
3 | 28 | 1430 | 2080 | 1170 | 1920 | 580 | 62 | 1240 | 1510 | 1500 | 1510 | – | 1030 | 800 | 259 | 1100 | 1830 | Nc1cc(C(F)(F)F)c(-c2cc(N3CCOCC3)nc(N3CCOCC3)n2)cn1 [BUPARLISIB] | 660 | Active | IC50 (DU-145; Homo sapiens, DU-145, 72 h): 910 nM
